From ChEMBL document CHEMBL1811909, “Synthesis and antiproliferative activity of novel 2-aryl-4-benzoyl-imidazole derivatives targeting tubulin polymerization” (Bioorg Med Chem, 2011)

Columns and labels:
A-375 = assay: Antiproliferative activity against human A375 cells after 48 hrs by sulforhodamine B assay; assay type: functional, cell-based; conditions: A-375, 48 h
[1] = Antiproliferative activity against human WM164 cells after 48 hrs by sulforhodamine B assay; assay type: functional, cell-based; conditions: WM164, 48 h
LNCaP = assay: Antiproliferative activity against human LNCAP cells after 96 hrs by sulforhodamine B assay; assay type: functional, cell-based
PC-3 = assay: Antiproliferative activity against human PC3 cells after 96 hrs by sulforhodamine B assay; assay type: functional, cell-based; conditions: PC-3, 96 h
DU-145 = assay: Antiproliferative activity against human DU145 cells after 96 hrs by sulforhodamine B assay; assay type: functional, cell-based; conditions: DU-145, 96 h
PPC-1 = assay: Antiproliferative activity against human PPC1 cells after 96 hrs by sulforhodamine B assay; assay type: functional, cell-based; conditions: PPC-1, 96 h
Bos taurus = organism: Bos taurus; assay: Inhibition of bovine brain tubulin polymerization after 15 mins by spectrophotometric analysis
Method in brief: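 Bovine brain tubulin (>97% pure, 0.4 mg per assay) mixed with compound at 5, 10 or 20 µM, with 5% DMSO as vehicle control. Buffer: 80 mM PIPES, 2.0 mM MgCl2, 0.5 mM EGTA, 1 mM GTP, pH 6.9. Polymerization followed at 37 °C as absorbance at 340 nm, read every minute for 15 min.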

SMILES | IC50 (A-375) [µM] | IC50 (LNCaP) [µM] | IC50 (PC-3) [µM] | IC50 (DU-145) [µM] | inhibition (Bos taurus) | IC50 [1] [µM] | IC50 (PPC-1) [µM]
COc1ccc(-c2nc(C(=O)c3ccc(F)cc3)cn2C)cc1 | > 10 | > 10 | > 10 | > 10 | Dose-dependent effect | > 10 | > 10
COc1ccc2cc(C(=O)c3cc(OC)c(OC)c(OC)c3)[nH]c2c1 | > 10 | > 10 | > 10 | > 10 | Dose-dependent effect | > 10 | > 10
COc1cc(C(=O)c2c[nH]c(-c3ccc(Cl)cc3)n2)cc(OC)c1O | 0.68 | 0.55 | 0.3 | 1 | Dose-dependent effect | 0.5 | 0.58
COc1cc(C(=O)c2c[nH]c(-c3ccc4[nH]c(C(=O)c5cc(OC)c(OC)c(OC)c5)cc4c3)n2)cc(OC)c1OC | 1.8 | 1.07 | 2.63 | 5.92 | Dose-dependent effect | 1.7 | 4.58
COc1cc(C(=O)c2cc3ccc(Cl)cc3n2Cc2ccccc2)cc(OC)c1OC | > 10 | > 10 | > 10 | > 10 | Dose-dependent effect | > 10 | > 10

Further lines, with some results ahead:

IC50 (A-375) [µM] | IC50 (LNCaP) [µM] | IC50 (PC-3) [µM] | IC50 (DU-145) [µM] | inhibition (Bos taurus) | SMILES | IC50 [1] [µM] | IC50 (PPC-1) [µM]
> 10 | > 10 | > 10 | > 10 | Dose-dependent effect | COc1cc(C(=O)c2cc3ccc(Cl)cc3[nH]2)cc(OC)c1OC | > 10 | > 10
> 10 | > 10 | > 10 | > 10 | Dose-dependent effect | COc1cc(C(=O)c2cc3ccc(C)cc3[nH]2)cc(OC)c1OC | > 10 | > 10
0.1 | 0.07 | 0.04 | 0.13 | Dose-dependent effect | COc1ccc(S(=O)(=O)n2cc(C(=O)c3ccc(F)cc3)nc2-c2ccc(N(C)C)cc2)cc1 | 0.1 | 0.06
> 10 | > 10 | > 10 | > 10 | Dose-dependent effect | COc1cc(C(=O)c2nc3ccccc3o2)cc(OC)c1OC | > 10 | > 10
> 10 | > 10 | > 10 | > 10 | Dose-dependent effect | COc1cc(C(=O)c2cc3ccc(F)cc3n2S(=O)(=O)c2ccccc2)cc(OC)c1OC | > 10 | > 10
1.47 | > 10 | > 10 | > 10 | Dose-dependent effect | COc1cc(C(=O)c2cc3cc(Cl)ccc3[nH]2)cc(OC)c1OC | 2.16 | > 10
